# RORa activator = RORA (human) activation; CHO-K1 Gal4-RORA LBD luciferase reporter, luminescence; percent increase over mock-subtracted basal signal; P35398; 65,000 compounds, 1.5% hits; activation, % at 10 µM;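 active = activation above the mean of all tested compounds plus 3 SD, cut at about 49% in these data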;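 also: 0% = DMSO-treated RORA cells and 100% = added signal equal to DMSO minus mock-transfected cells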
# Target sequence (P35398 whole entry, looked up, the tested form may be a part): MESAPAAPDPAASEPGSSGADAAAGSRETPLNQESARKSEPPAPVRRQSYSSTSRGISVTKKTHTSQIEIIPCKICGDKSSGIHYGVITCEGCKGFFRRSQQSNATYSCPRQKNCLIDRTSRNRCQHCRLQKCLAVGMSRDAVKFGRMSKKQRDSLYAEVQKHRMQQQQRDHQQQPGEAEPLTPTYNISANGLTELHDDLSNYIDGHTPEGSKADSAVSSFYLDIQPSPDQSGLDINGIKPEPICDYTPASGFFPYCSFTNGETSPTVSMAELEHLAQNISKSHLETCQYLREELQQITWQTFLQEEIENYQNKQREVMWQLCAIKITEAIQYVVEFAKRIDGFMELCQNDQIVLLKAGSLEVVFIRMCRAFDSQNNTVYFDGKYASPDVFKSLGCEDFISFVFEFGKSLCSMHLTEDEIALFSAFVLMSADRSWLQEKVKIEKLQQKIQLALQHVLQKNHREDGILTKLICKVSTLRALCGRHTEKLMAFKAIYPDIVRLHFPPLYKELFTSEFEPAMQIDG
# D1 allo mod = D1 dopamine receptor (human) allosteric modulation; P21728; HEK293 D1, CRE-luciferase, dopamine EC30 potentiation; actives deviate in either direction; B-score at 10 µM; 58,000 compounds, 5.9% hits; AID 641;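 active = luminescence count or its row- and column-corrected plate score outside the 99.7% band of the plate's sample wells, on either side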
# JNK3 inh = inhibitors of human JNK3 kinase; P53779; purified JNK3 kinase activity, HTS; inhibition, % at 8 µM; 60,000 compounds, 0.61% hits; in the data active = inhibition above about 17%;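 also: 0% = DMSO and 100% = reference inhibitor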
# HEK293 NFkB inh = inhibitors of the PMA/ionomycin-induced NF-kB reporter in HEK293 cells | inhibition, % at 3 µM | HEK-293 NF-kB luciferase reporter, luminescence | AID 465 | 62,000 compounds, 0.21% hits;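 active = inhibition above the mean of all tested compounds plus 3 SD, cut at about 40% in these data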;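 also: 0% = stimulated DMSO wells and 100% = 10 µM reference inhibitor 5653914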
#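 Reagent: PMA plus ionomycin mix as NF-kB-activating stimulus. Assay system: NF-kB luciferase reporter HEK-293 cells. Technique: luminescence from luciferase substrate reagent. Incubation: 1 h compound pre-incubation, 16 h PMA/ionomycin at 37 °C. Benchmarks: DMSO only as uninhibited control, 10 µM reference inhibitor as full inhibition. Repeats: tested once.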
# SF1 activator = activates the human nuclear receptor SF-1; Q13285; CHO-K1 Gal4-SF-1 LBD luciferase reporter; % increase over DMSO SF-1-specific signal; AID 522; activation, % at 10 µM; 65,000 compounds, 1.9% hits;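 active = activation above the mean activation of all tested compounds plus 3 SD, cut at about 50% in these data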
#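 Compound – one dose, 10 µM compound, 1% DMSO · Test system – transient Gal4-SF-1 LBD reporter, CHO-K1 · Input – 4,000 cells in each well · Read-out basis – percent activation relative to DMSO median and mock-transfected background · Replicates – single measurement per compound · Technique – steady-glow luciferase luminescence, read after 15 min reagent incubation · Timing – 20 h compound treatment, 37 °C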
# D1 mod confirm = confirmation of human D1 dopamine receptor allosteric modulators; shares compounds with D1 allo mod; HEK293 D1 CRE-luciferase, dopamine EC30 potentiation; hits give high values; luminescence at 10 µM; 2,200 compounds, 88% hits; AID 642;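 active = luminescence in either of two replicates above the same-plate mean plus 3 SD of the low-dose dopamine control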
# D1 no dopamine = D1 (human) signaling in absence of dopamine; luminescence at 10 µM; shares compounds with D1 allo mod; HEK293 D1 CRE-luciferase, luminescence, no dopamine; hits give high values; 1,900 compounds, 0.8% hits; in the data active = luminescence above about 3900
# Isoprot counter = isoproterenol response counter-screen activity for D1 modulators; shares compounds with D1 allo mod; AID 647; calls only at 10 µM; HEK293 D1 CRE-luciferase, isoproterenol EC30 counter-screen; 2,200 compounds, 63% hits;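 active = luminescence in either replicate above plate mean of wells with a partly effective reference agonist dose plus 3 SD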;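 also: isoproterenol raises cAMP through native beta-adrenoceptor Gs so signal bypasses D1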
# * hit, by the source's call; i = inactive; . = not tested or not shown; + = active, no number. Sampled rows, rich in hits. Any-hit rate of the full collection: about 7.9%.
SMILES,RORa activator,D1 allo mod,JNK3 inh,HEK293 NFkB inh,SF1 activator,D1 mod confirm,D1 no dopamine,Isoprot counter
CC1CCCN(c2nc3c(c(=O)[nH]c(=O)n3C)n2CCSc2nc3ccccc3o2)C1 (stereo not given),21.3,.,3.6,8.6,-17.1,.,.,.
Cc1ccc(S(=O)(=O)N(CCO)c2cc3c(s2)CCCC3)cc1,-20.1,1.66,-0.7,7.1,-29.4,.,.,.
Cc1nc(C)c(C(=O)C2=C(O)C(=O)N(CCCn3ccnc3)C2c2ccc(Cl)cc2)s1 (stereo not given),8.4,.,4.8,7.7,2.4,.,.,.
CC1(C)Cc2c(sc3c2c(=N)n(Cc2ccco2)c(=O)n3CC(=O)Nc2cccc(Cl)c2)CO1,-15.5,4.43,.,15.1,-8.0,.,.,.
COc1ccc(-c2noc(CSc3nnc(CCc4ccccc4)n3-c3ccccc3)n2)cc1OC,4.6,7.23*,0.1,7.2,16.9,10480*,1584,+
CCS(=O)(=O)N1CCN(Cc2nc3ccccc3c(=O)[nH]2)CC1,7.6,1.03,.,10.4,-2.9,.,.,.
CCOCC(=O)Nc1nnc(C)s1,18.7,.,4.4,-2.6,10.2,.,.,.
CCOC(=O)c1ccc2c(c1)nc(SCc1cn3ccsc3n1)n2CC,1.2,12.9*,7.7,8.7,-6.3,23916*,1828,+
O=C(NCc1ccc2c(c1)OCO2)c1cnc2n(c1=O)CCS2,4.5,0.0355,-6.2,7.6,-5.3,.,.,.
CCOC(=O)c1c(C)[nH]c(C(=O)Cn2c(=O)c3c(ncn3CC)n(Cc3ccccc3)c2=O)c1C,-7.1,13.4*,10.3,5.8,6.8,20428*,1684,+
CCCCOC(=O)C1Cc2ccccc2C(=O)O1 (stereo not given),-12.2,0.0431,9.5,-10.0,0.6,.,.,.
CCCc1cc(Nc2cccc(OCC)c2)n2ncnc2n1,6.3,3.2*,6.0,7.5,-1.2,11224*,1788,+
Cc1ccc2c(c1)-c1cc(C)nn1C(c1ccc3c(c1)OCO3)N2 (stereo not given),6.6,5.33*,-4.2,-1.5,-5.1,12540*,1584,+
Cc1ccc(S(=O)(=O)NCCSc2nnnn2C)cc1,10.7,-0.0785,2.3,17.1,-1.1,.,.,.
Cc1nn(-c2nc3ccccc3s2)c(N)c1-c1ccc(Cl)cc1,25.6,-1.65,3.5,-4.2,19.5,.,.,.
Cc1cc(N2CCN(S(=O)(=O)c3ccc4c(c3)OCCO4)CC2)n2ncnc2n1,-4.6,4.11*,-1.2,-2.0,7.9,6428*,1504,i
COc1ccccc1C1NC(=O)CS1 (stereo not given),-2.3,-1.07,-6.9,17.9,-16.7,.,.,.
COC(=O)c1cc(=O)n(Cc2ccco2)c(=Nc2ccc(F)c(Cl)c2)s1,-3.5,7.38*,1.2,19.7,-38.2,8744*,1432,i
O=C1N(CN2CCN(c3cccc(Cl)c3)CC2)c2ccccc2C12OCCCO2,-11.2,2.4*,-0.3,8.7,11.7,3096*,1476,i
O=c1cc(-c2ccccc2)c2c([nH]1)CCCC2,-27.1,5.25*,10.4,20.9,-10.6,7876*,1792,i
Cc1[nH]n(-c2ccccc2)c(=O)c1/C=N/c1ccccn1,5.6,-0.725,-8.5,13.1,8.0,.,.,.
COc1cc(CN(C)CC(=O)c2[nH]c(C)c(C(C)=O)c2C)ccc1OC(F)F,-11.2,5.02*,11.1,22.8,-29.0,7936*,1244,+
COCCCNc1ncnc2nc[nH]c12,16.6,0.7,1.4,18.3,1.7,.,.,.
COC(=O)c1cccc(CSc2nnc(-c3ccco3)n2-c2ccccc2)c1,-2.0,4.25*,-6.6,6.3,-17.8,17968*,1916,+
COc1ccc(-c2nc(CSCC(=O)N3CCc4ccccc43)c(C)o2)cc1OC,-6.5,3.81*,-0.9,-16.1,17.8,11284*,1596,+
SMILES,RORa activator,D1 allo mod,JNK3 inh,HEK293 NFkB inh,SF1 activator,D1 mod confirm,D1 no dopamine,Isoprot counter
COc1ccc(C2CC(c3ccccc3C)n3nc(N)nc3N2)cc1 (stereo not given),-15.1,-0.0111,3.3,12.2,6.2,.,.,.
COC(=O)c1oc2ccc(Br)cc2c1-n1cccc1,-2.8,8.27*,-1.9,9.4,15.2,6260*,1564,+
N#CCn1c(C2CCCCC2)nc2ccccc2c1=O,18.8,8.42*,.,7.5,8.4,16652*,1540,+
Cc1cc(OCC(=O)N2CCCC2)cc(C)c1Cl,-12.7,-0.749,-0.6,15.2,-10.1,.,.,.
CCCC(=O)OCC(=O)Nc1cc(C(C)(C)C)nn1-c1ccccc1,3.7,4.7*,-7.4,4.4,4.2,6968*,.,i
O=C1COc2ccccc2N1Cc1ccccc1Cl,1.5,4.91*,-0.7,25.8,-2.4,7968*,1540,i
COC(=O)Cn1nc(-c2ccccc2)c2ccccc21,-8.1,2.53*,3.5,10.5,-8.0,5172,1632,i
O=C(O)CCCC(=O)N(Cc1ccccc1)Cc1ccccc1,8.8,-4.26,0.1,16.7,5.6,.,.,.
Cc1sc(NC(=O)CN2CCN(c3ccccn3)CC2)c(C#N)c1C,3.5,0.0843,3.4,-1.8,-1.7,.,.,.
COCCOC(=O)C1=C(C)NC(=O)N(C(C)=O)C1c1ccc(Cl)cc1 (stereo not given),-7.1,-0.0169,-2.2,13.5,-0.2,.,.,.
CC1(C)CC(=O)C=C(NCCN2CCN(C(=O)Nc3ccc(Cl)c(Cl)c3)CC2)C1,14.3,-0.0711,0.0,1.8,-15.3,.,.,.
CCN(CC)C(=O)CN(C#N)c1nc(NC(C)C)nc(NC(C)C)n1,-15.7,.,-5.2,.,-3.2,.,.,.
CC1CC(=O)C2=C(C1)Nc1ccccc1N(C(=O)COc1ccccc1)C2c1ccco1 (stereo not given),2.0,14.3*,-2.5,0.4,-13.4,7072,1484,i
O=C(O)c1cn(-c2ccccc2)nc1-c1cccnc1,3.8,0.168,-0.4,10.4,-0.1,.,.,.
COc1ccc(N2CCN(c3ccc(NC(=O)C4CCCCC4)cc3C#N)CC2)cc1,6.9,0.108,6.0,-4.6,10.5,.,.,.
CCc1nc(NCC2CCCO2)c2oc3ccccc3c2n1 (stereo not given),9.3,6.05*,2.5,4.4,-12.0,12724*,.,+
CC1CN(c2ncnc3c2oc2ccccc23)CC(C)O1 (stereo not given),2.9,5.57*,-4.8,20.5,-6.5,12424*,1820,+
COc1ccc2c(c1OC)C(=O)N(c1cccc(C)c1)C2=O,-5.3,4.6*,3.9,14.8,-2.5,10596*,1716,+
CCOC(=O)c1nn(-c2ccc(OC)cc2)c(=O)c2c(N)scc12,-18.2,5.12*,3.8,23.0,-5.8,6660*,1672,i
CCCCCCC1C(C#N)=C(N)OC2=C1C(=O)CC(C)(C)C2 (stereo not given),-3.3,3.67*,-6.3,-1.5,6.7,12024*,1864,+
Cc1cc(C(=O)Nc2sc3c(c2C#N)CCCCC3)cs1,19.1,-3.45,11.9,-89.9,30.8,.,.,.
COC(=O)CSCc1nc2ccccc2[nH]c1=O,-16.0,0.00329,-2.0,2.0,-4.7,.,.,.
